The values below come from ChEMBL document CHEMBL4261657, “Discovery of Clinical Candidate 2-(4-(2-((1 H-Benzo[ d]imidazol-2-yl)thio)ethyl)piperazin-1-yl)- N-(6-methyl-2,4-bis(methylthio)pyridin-3-yl)acetamide Hydrochloride [K-604], an Aqueous-Soluble Acyl-CoA:Cholesterol O-Acyltransferase-1 Inhibitor” (J Med Chem, 2018).

In general, NOAEL refers to the highest tested level that showed no adverse finding. Usually solubility stands for the dissolved amount per volume that the medium holds.

SMILES strings stand for the structures. In brackets after ≈: the same amount, converted by molar mass. Activity calls are given as the source filed them. The rule behind the calls is not given here.

Data set [1] has as its system Hamster. Briefly: Toxicity in Bio F1B hamster model of diet-induced atherosclerosis assessed as reduction in CE to FC ratio in adrenal gland at 0.3 to 10 mg/kg/day added to chow pellets. The class given is organism-based. The following applies: cricetinae, in vivo, po.
The subject of data set [2] is Hamster. The experiment in a line: Antiatherosclerotic activity in cholesterol fed F1B hamster model of diet-induced atherosclerosis assessed as reduction in lipid accumulation areas at 10 mg/kg. It is filed as functional, Cricetinae, Bio F1B. Set-up: scale not given: the % may be the effect or the level left.
Data set [3] deals with Hamster. The experiment in a line: Antiatherosclerotic activity in cholesterol fed F1B hamster model of diet-induced atherosclerosis assessed as reduction in lipid accumulation areas at 30 mg/kg. The class given is functional, Cricetinae, Bio F1B. Also noted: scale not given: the % may be the effect or the level left.
Data set [4] relates to Hamster. The experiment in a line: Antiatherosclerotic activity in Bio F1B hamster model of diet-induced atherosclerosis assessed as reduction in CE to FC ratio in liver at 0.3 to 10 mg/kg/day added to chow pellets. It is filed as functional, organism-based. The following applies: Cricetinae.
The subject of data set [5] is Hamster. Briefly: Antiatherosclerotic activity in cholesterol fed F1B hamster model of diet-induced atherosclerosis assessed as reduction in lipid accumulation areas at 3 mg/kg. It is filed as functional, Cricetinae, Bio F1B. Set-up: scale not given: the % may be the effect or the level left.
The test system of data set [6] is Hamster. Briefly: Antiatherosclerotic activity in Bio F1B hamster model of diet-induced atherosclerosis assessed as reduction in lipid accumulation areas in aortic arch at 0.3 to 10 mg/kg/day added to chow pellets by oil red O staining based assay relative to control. The settings on record: Cricetinae. The class given is functional, organism-based. Put shortly:
(§1)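 Male Bio F1B hamsters (8 weeks old) were fed CE-2 chow with 0.3% cholesterol and 10% coconut oil for 10 weeks, with compound mixed into the chow (n=7 per dose; reference group n=6). Plasma TC was measured by enzymatic kit. Aorta was perfusion-fixed with 4% paraformaldehyde under pentobarbital anaesthesia, opened and stained with oil red O, and lipid area was measured by image analysis. Results are % of control ± SD, analysed by Dunnett's test.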

Data set [7] is described as follows: Toxicity in rabbit. The settings on record: in vivo. The class given is organism-based, Oryctolagus cuniculus. Summed up:
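Preliminary adrenal toxicity test in male rabbits (four per group) given a single intravenous injection. Adrenal glands were examined 24 h after dosing for necrosis of zona fasciculata cells. The read-out was the number of animals affected per group. PD-132301-2 served as the positive control.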

Data set [8] deals with Hamster. The experiment in a line: Antiatherosclerotic activity in Bio F1B hamster model of diet-induced atherosclerosis assessed as reduction in total plasma cholesterol at 0.3 to 10 mg/kg/day added to chow pellets relative to control. It is filed as functional, organism-based. The following applies: Cricetinae. Put shortly: as §1
The subject of data set [9] is Hamster. The experiment in a line: Antiatherosclerotic activity in Bio F1B hamster model of diet-induced atherosclerosis assessed as reduction in CE to FC ratio in intestine at 0.3 to 10 mg/kg/day added to chow pellets. The class given is functional, organism-based. The following applies: Cricetinae.
Data set [10] is described as follows: Solubility of the compound in pH 1.0 solution. It is filed as physicochemical.
Data set [11] can be described thus: Solubility of the compound in 0.025N HCl. It is filed as physicochemical.

On to `CC(C)c1cc(C(C)C)c(CC(=O)NS(=O)(=O)Oc2c(C(C)C)cccc2C(C)C)c(C(C)C)c1` [AVASIMIBE], for which the Activity entry is given as “Non-Toxic” with Hamster [1], 86% in the data set on Hamster [2], 93% with Hamster [3] and 68% with Hamster [5]. The outcome in the data set on Hamster [4], with Hamster [6], in the data set on Hamster [8] and with Hamster [9] was Active. Moreover, the NOAEL in data set [7] stood at 5 mg/kg.

As to `CC(C)c1cccc(C(C)C)c1NC(=O)NCC1(Cc2ccc(N(C)C)cc2)CCCC1`, the concentration in solution in [10] (solubility) came to 2180 µg/mL (≈ 5 mM).

In data set [11], `CN(C)c1ccc(NC(=O)N(Cc2cccc(CN(C(=O)Nc3ccc(N(C)C)cc3)C3CCCCCC3)c2)C2CCCCCC2)cc1.Cl.Cl` returned a solubility of 10000 µg/mL.
